The text below walks through data of PubChem BioAssay.

Active and inactive are the calls of the source.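 The calls were made as follows, unless noted: active = fluorescence slope after compound addition differing from the mean of all tested samples at 99.7% confidence, mostly higher but some lower; inactive = the rest.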

Assay [1] is described as follows: inhibitors of TNFa-induced NFkB p65 translocation, primary screen, imaging, HUVEC, MLSMR starter and 10KST1 sets (AID 438;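 active = inhibition above 20% together with a positive visual image hit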;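 also: compound added about 3h40 before a 20 min TNFalpha stimulation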;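 as to inhibition: signal is the nuclear over cytoplasmic p65 intensity ratio per well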). Conditions: HUVEC TNFa-induced p65 nuclear translocation; cell count: measured here: nuclei count (cytotoxicity indicator), at 2.08 µM; inhibition: at 2 µM, stronger effect = higher value, 0% TNFa-plus-vehicle, 100% no-TNFa wells.
Assay [2] in a line: inhibitors of mutant huntingtin aggregation, primary screen, imaging, exon1htt(103Q)mCFP cells, high-content imaging (AID 483;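 active = visual image review flags a hit and inhibition of aggregation exceeds 20%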;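 also: compound exposure lasted 3 days before fixation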;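 as to nuclei count: percent of the per-plate median nuclei count of sample wells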). The note with it: exon1htt(103Q)mCFP cell line, aggregate imaging, at 2 µM; inhibition of aggregation: stronger effect = higher value; nuclei count: measured here: cell count, toxicity.
A short description of assay [3]: inhibitors of E-selectin induction by TNFa, primary screen, imaging, HUVEC, immunofluorescence, MLSMR starter and 10KST1 sets (AID 487;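 active = visually confirmed hit in the image check and inhibition above 20%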;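 as to inhibition: signal is fraction of cell area covered by stained E-selectin grains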;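 as to nuclei count: 100% = median nuclei count of all wells on the same plate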). The note with it: HUVEC TNFalpha-induced E-selectin immunofluorescence imaging, at 2 µM; inhibition: stronger effect = higher value; nuclei count: measured here: cell number, toxicity.
For assay [4], the target named is Voltage-gated potassium channel subunit beta-2 (Rattus norvegicus) (UniProt P62483). The assay is described as follows: KvBeta enzyme negative modulators, primary screen, biochemical, NADPH fluorescence (AID 622;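 active = fluorescence slope higher than the sample average by over 3 SD, cut at about -0.22 in these data, passing the limit was not always enough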;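 also: slope of raw intensity against log time taken from 70 to 1610 s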). Conditions: recombinant KvBeta, 4-cyanobenzaldehyde reduction, at 10 µM, stronger effect = higher value.
The target is the same in assay [5]. The assay is described as follows: KvBeta positive modulators, primary screen, biochemical, NADPH fluorescence (AID 623;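 active = NADPH fluorescence slope more negative than the mean of all samples by about 3 SD, 99.7% confidence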;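 also: fluorescence intensity change per second fitted from 20 to 320 s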). Conditions: Recombinant KvBeta, NADPH fluorescence decrease slope, 10 min; at 10 µM; stronger effect = lower value.
Assay [6] has as its target Muscarinic acetylcholine receptor M4 (Homo sapiens) (UniProt P08173). The assay can be described thus: compounds altering M4/GIRK thallium flux, either direction, primary screen, M4 allosteric agonist project, cell-based, HEK293 M4/GIRK, BTC-AM (AID 625).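 Also: thallium influx through GIRK channels coupled to M4 in HEK293 cells with BTC-AM dye.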 Conditions: at 10 µM, actives lie on both sides. An outline of the steps: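 System: HEK293 cells with M4 receptor and GIRK channels | Incubation: Cells overnight at 37 °C, BTC-AM loading 1 h, reads 2 min total | Technique: Kinetic BTC-AM fluorescence sampled at 1 Hz, 10 s pre-addition baseline | Measure: Post-addition slope, 15–24 s, of baseline-normalized fluorescence | Control set: Carbachol positive, DMSO negative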

A short description of assay [7]: inhibitors of Sendai virus-induced IRF3 signaling, primary screen, TLR/RLR signaling modifier project, cell-based, Sendai virus stimulus, luciferase, 10K MLSCN set (AID 602276;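 active = inhibition at or above 50% at 10 µM; inactive = inhibition below 50%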;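 also: firefly luciferase from ISG56 promoter only with Renilla not read in this screen; 0% = Sendai virus plus DMSO and 100% = medium plus DMSO without virus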). The note with it: HEK293 RL24 IRF3 luciferase reporter, at 10 µM, stronger effect = higher value.
A short description of assay [8]: inhibitors of poly I:C-induced TLR3 signaling, primary screen, cell-based, poly I:C stimulus, luciferase, 10K MLSCN set (AID 602277;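 active = inhibition of the reporter signal at or above 50%; inactive = inhibition below 50%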). The note with it: HEK293-TLR3 RL24 IRF3 luciferase reporter, at 10 µM, stronger effect = higher value. On the technique in general: A reporter such as luciferase makes a cellular process visible.

As a reminder, the inhibition is the drop in the measured response relative to a control, in per cent.

Voltage-gated potassium channel subunit beta-2 (Rattus norvegicus), sequence (P62483 whole entry, looked up): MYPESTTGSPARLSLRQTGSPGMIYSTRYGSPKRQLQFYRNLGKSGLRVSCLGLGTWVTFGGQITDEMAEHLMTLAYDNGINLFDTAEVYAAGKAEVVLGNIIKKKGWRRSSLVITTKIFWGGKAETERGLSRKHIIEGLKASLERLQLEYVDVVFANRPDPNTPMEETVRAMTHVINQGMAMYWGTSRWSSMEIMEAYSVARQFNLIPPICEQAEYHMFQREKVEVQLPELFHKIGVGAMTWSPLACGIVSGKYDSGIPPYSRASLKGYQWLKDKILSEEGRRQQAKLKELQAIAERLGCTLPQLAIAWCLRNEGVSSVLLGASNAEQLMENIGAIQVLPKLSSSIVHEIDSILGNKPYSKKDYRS
Muscarinic acetylcholine receptor M4 (Homo sapiens), sequence (P08173 whole entry, looked up): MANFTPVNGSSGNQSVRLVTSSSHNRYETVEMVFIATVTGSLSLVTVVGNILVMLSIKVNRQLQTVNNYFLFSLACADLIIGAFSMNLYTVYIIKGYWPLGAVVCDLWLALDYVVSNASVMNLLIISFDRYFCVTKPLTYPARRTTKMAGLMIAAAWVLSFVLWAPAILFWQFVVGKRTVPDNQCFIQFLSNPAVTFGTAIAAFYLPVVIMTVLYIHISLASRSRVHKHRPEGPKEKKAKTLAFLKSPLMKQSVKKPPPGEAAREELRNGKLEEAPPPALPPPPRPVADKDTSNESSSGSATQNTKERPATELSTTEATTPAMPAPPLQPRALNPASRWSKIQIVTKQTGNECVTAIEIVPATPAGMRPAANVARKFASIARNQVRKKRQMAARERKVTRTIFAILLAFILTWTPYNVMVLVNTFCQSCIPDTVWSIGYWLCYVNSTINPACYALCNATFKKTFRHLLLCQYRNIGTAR

As to `Cc1nc(C)c(C(=O)Nc2ccc(Oc3ccccc3)cc2)o1`, the cell count in assay [1] stood at 405. For the same molecule, the inhibition is 0.6% (inactive) in assay [1], -128% (inactive) in assay [3], -20.2% (inactive) in assay [7] and -128% (inactive) in assay [8]. The inhibition of aggregation in assay [2] was -26.8% (inactive). Also, the nuclei count in assay [2] worked out at 105%; in assay [3] it was 119%. Moreover, the figures for the fluorescence slope in assay [4] and in assay [6] were -0.306 (inactive) and 0.00832 (inactive), respectively. Besides, the NADPH fluorescence slope in assay [5] is -2.3e-05 (inactive).

For the molecule `CN(c1cccc(NS(=O)(=O)c2cccs2)c1)S(C)(=O)=O`, the cell count in assay [1] stood at 427. The inhibition in assay [1] is 2.4% (inactive); in assay [3], -5% (inactive); in assay [7] it was 21.9% (inactive); in assay [8], 15.4% (inactive). In addition, the inhibition of aggregation in assay [2] was -15.2% (inactive). For the same molecule, the values for the nuclei count in assay [2] and in assay [3] were 110% and 109%, respectively. Further, the fluorescence slope in assay [4] is -0.446 (inactive); in assay [6], 0.00491 (inactive). In addition, the NADPH fluorescence slope in assay [5] was -2.2e-06 (inactive).

With `COc1ccc(CC(=O)OCc2nnc(C3COc4ccccc4O3)o2)cc1OC` (centres undefined), the cell count in assay [1] turned out to be 440. The inhibition in assay [1] is -1.1% (inactive); in assay [3], -48% (inactive); in assay [7], 7.17% (inactive); in assay [8], 9.19% (inactive). Also, in assay [2], the inhibition of aggregation was -0.3% (inactive). For the same molecule, the nuclei count in assay [2] amounted to 91.8%; in assay [3], 85.8%. In addition, the fluorescence slope in assay [4] was -0.405 (inactive); in assay [6], 0.00765 (inactive). In assay [5], the NADPH fluorescence slope is 1.8e-05 (inactive).

Turning to `CN1CCN(C(=O)CN(Cc2ccc(Cl)cc2)S(C)(=O)=O)CC1`, the cell count in assay [1] came to 242. Further, the inhibition in assay [1] is -2.8% (inactive); in assay [3], -25% (inactive); in assay [7], 18% (inactive); in assay [8], 19.4% (inactive). Further, the inhibition of aggregation in assay [2] was 6.8% (inactive). Moreover, the nuclei count in assay [2] was 92%; in assay [3], 110%. For the same molecule, the fluorescence slope in assay [4] was -0.535 (inactive); in assay [6] it was 0.00447 (inactive). For the same molecule, the NADPH fluorescence slope in assay [5] was 9.7e-06 (inactive).

Consider `CCOC(=O)N1CCN(S(=O)(=O)c2cc(Cl)c(OC)cc2Cl)CC1`, for which the cell count in assay [1] stood at 364. In addition, the inhibition was -9.8% (inactive) in assay [1], -101% (inactive) in assay [3], -2.67% (inactive) in assay [7] and 1.26% (inactive) in assay [8]. Moreover, the inhibition of aggregation in assay [2] was -8.2% (inactive). Also, the results for the nuclei count in assay [2] and in assay [3] were 100% and 112%, respectively. The values for the fluorescence slope in assay [4] and in assay [6] were -0.509 (inactive) and 0.00536 (inactive), respectively. The NADPH fluorescence slope in assay [5] is 4.3e-05 (inactive).

Consider `Cc1occc1C(=O)Nc1ccccc1NC(=O)c1ccoc1C`, for which the cell count in assay [1] stood at 425. For the same molecule, the inhibition was -11.5% (inactive) in assay [1], 40.5% (inactive) in assay [3], 12.7% (inactive) in assay [7] and 24.7% (inactive) in assay [8]. For the same molecule, the inhibition of aggregation in assay [2] is 29.8% (inactive). Moreover, the nuclei count in assay [2] came to 87.4%; in assay [3], 90.2%. For the same molecule, the figures for the fluorescence slope in assay [4] and in assay [6] were -0.543 (inactive) and 0.00485 (inactive), respectively. In assay [5], the NADPH fluorescence slope is -3.1e-05 (inactive).

For the molecule `COc1ccccc1C(O)P(=O)(OC(C)C)c1ccc(N(C)C)cc1` (centres undefined), the cell count in assay [1] worked out at 665. In addition, the inhibition is -3.9% (inactive) in assay [1], 0% (inactive) in assay [3], 7.42% (inactive) in assay [7] and 11% (inactive) in assay [8]. In addition, in assay [2], the inhibition of aggregation was 6.1% (inactive). In addition, the nuclei count in assay [2] amounted to 122%; in assay [3], 106%. The values for the fluorescence slope in assay [4] and in assay [6] were -0.553 (inactive) and 0.00553 (inactive), respectively. For the same molecule, the NADPH fluorescence slope in assay [5] was 2.2e-06 (inactive).

As to `Cc1ccc(C(=O)Nc2ccc3c(c2)OCO3)o1`, the cell count in assay [1] was 466. The inhibition in assay [1] was 0% (inactive); in assay [3], -17.5% (inactive); in assay [7], -40.3% (inactive); in assay [8], -49.6% (inactive). For the same molecule, the inhibition of aggregation in assay [2] was -13.9% (inactive). Besides, the nuclei count in assay [2] worked out at 106%; in assay [3], 121%. Besides, the fluorescence slope in assay [4] was -0.603 (inactive); in assay [6], 0.00576 (inactive). In assay [5], the NADPH fluorescence slope was -2.2e-05 (inactive).

`CC1(C)CC(=O)c2cc(OCC(=O)N3CCN(c4ccccc4F)CC3)ccc2O1`: the cell count in assay [1] was determined as 550. Besides, the inhibition in assay [1] was -19.1% (inactive); in assay [3] it was -101% (inactive); in assay [7], 19.9% (inactive); in assay [8], 0.776% (inactive). Further, the inhibition of aggregation in assay [2] was -3.9% (inactive). The nuclei count in assay [2] is 94.6%; in assay [3], 118%. Besides, the fluorescence slope in assay [4] was -0.288 (inactive); in assay [6] it was 0.00419 (inactive). Further, the NADPH fluorescence slope in assay [5] was -5.4e-06 (inactive).

For the molecule `N#CCCn1cnc2ccccc21`, the cell count in assay [1] stood at 332. For the same molecule, the inhibition in assay [1] is 5.6% (inactive); in assay [3], 63.2% (active); in assay [7] it was -0.285% (inactive); in assay [8], 3.23% (inactive). The inhibition of aggregation in assay [2] is 22.8% (inactive). Also, the nuclei count in assay [2] was 99.2%; in assay [3] it was 132%. The fluorescence slope in assay [4] was -0.564 (inactive); in assay [6], 0.0098 (inactive). Moreover, in assay [5], the NADPH fluorescence slope was -2.5e-05 (inactive).

Take `Cn1c(Cc2ccccc2)nnc1SCC(=O)NC1CCCCC1`: the cell count in assay [1] came out at 327. Also, the inhibition in assay [1] was -2.3% (inactive); in assay [3], -136% (inactive); in assay [7], 16.3% (inactive); in assay [8] it was 0.751% (inactive). For the same molecule, in assay [2], the inhibition of aggregation was -1% (inactive). For the same molecule, the nuclei count in assay [2] is 94.8%; in assay [3], 120%. Further, the fluorescence slope in assay [4] was -0.0696 (active); in assay [6], 0.0079 (inactive). Further, the NADPH fluorescence slope in assay [5] was -3.5e-05 (inactive).

Consider `Cc1noc(C)c1S(=O)(=O)N1CCC(C(=O)Nc2ccccn2)CC1`, for which the cell count in assay [1] is 281. Also, the inhibition was -5.2% (inactive) in assay [1], -46% (inactive) in assay [3], 13.8% (inactive) in assay [7] and 21.1% (inactive) in assay [8]. In addition, the inhibition of aggregation in assay [2] is -0.6% (inactive). Moreover, the nuclei count in assay [2] came out at 96.1%; in assay [3], 128%. For the same molecule, the fluorescence slope in assay [4] is -0.404 (inactive); in assay [6], 0.00606 (inactive). Moreover, in assay [5], the NADPH fluorescence slope is 3.5e-05 (inactive).

Consider `COc1ccccc1C(=O)Nc1ccc(N2CCN(S(C)(=O)=O)CC2)cc1`, for which the cell count in assay [1] is 320. For the same molecule, the inhibition in assay [1] is -6.8% (inactive); in assay [3] it was 18.3% (inactive); in assay [7], -8.58% (inactive); in assay [8], -50.2% (inactive). Besides, the inhibition of aggregation in assay [2] is 7% (inactive). The nuclei count in assay [2] was found to be 127%; in assay [3], 116%. For the same molecule, the fluorescence slope is -0.242 (inactive) in assay [4] and 0.00706 (inactive) in assay [6]. Besides, the NADPH fluorescence slope in assay [5] is -2.5e-06 (inactive).

Regarding `O=C(Nc1ccc(Cl)cc1C(=O)Nc1ccncc1)c1ccco1`, in assay [1], the cell count amounted to 393. The inhibition was 2.1% (inactive) in assay [1], -148% (inactive) in assay [3], 18.3% (inactive) in assay [7] and 28.5% (inactive) in assay [8]. Also, the inhibition of aggregation in assay [2] is -7.4% (inactive). Also, the results for the nuclei count in assay [2] and in assay [3] were 81.3% and 101%, respectively. The values for the fluorescence slope in assay [4] and in assay [6] were -0.316 (inactive) and 0.00491 (inactive), respectively. In addition, the NADPH fluorescence slope in assay [5] was -1.2e-05 (inactive).
